Data reported in ChEMBL document CHEMBL1155163, “Deoxyribonucleoside kinases activate nucleoside antibiotics in severely pathogenic bacteria” (Antimicrob Agents Chemother, 2007).
≈ marks a conversion by molar mass, not a printed value. Calls of active or inactive are those of the source. The rule behind the calls is not given here.

B1: Deoxyguanosine kinase (Staphylococcus aureus), Q0H0G8 (protein)
chain: MNKPFIAIEGPIGVGKSSLAHKLSQTLDFYEEKEIITENPFLSDFYEDISKWSFQTEMFFLCNRYKQFQDVTQLNQGVVSDYHIHKNKIFAKNTLSSVEFQKFSKIYDILTEDMIMPNMIIFLDADLDVLKSRIAKRNRSFEHQIEDEYLLKLKKDYREYYESLQSNGSNVVLIDTTSIDFLKNEQDYEDILHIILPMIGDITNE
B2: Thymidine kinase (Staphylococcus aureus), Q0H0G9 (protein)
chain: MYETYHSGWIECITGSMFSGKSEELIRRLRRGIYAKQKVVVFKPAIDDRYHKEKVVSHNGNAIEAINISKASEIMTHDLTNVDVIGIDEVQFFDDEIVSIVEKLSADGHRVIVAGLDMDFRGEPFEPMPKLMAVSEQVTKLQAVCAVCGSSSSRTQRLINGKPAKIDDPIILVGANESYEPRCRAHHIVAPSDNNKEEL
B3: Deoxyadenosine kinase (Staphylococcus aureus), Q0H0H0 (protein)
chain: MNNYGIPQNAIITIAGTVGVGKSTLTQALADKLNFKTSFENVEHNPYLDKFYSDFERWSFHLQIYFLAERFKEQKRMFEYGGGFVQDRSIYEDVDIFAKMHEEEGTMSKEDFKTYSDLFNAMVMTPYFPKPDVMIYLECNYDEVIDRIIERGREMEINTDPEYWKKLFKRYDDWINSFNACPVVRININEYDIHKDPESLNPMINKIARIIQTYRQVDTR

Columns and labels:
Escherichia coli [1] = assay: Antimicrobial activity against Escherichia coli ATCC 25922 after 20 hrs; assay type: functional; conditions: ATCC 25922, 20 h
Outline: (§1)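 Organisms taken from overnight Columbia blood agar, adjusted to McFarland 0.5 in 0.9% NaCl, diluted a further 10-fold, then spotted on Mueller-Hinton agar containing graded nucleoside analog concentrations. Incubated 20 h at 37°C. MIC is the lowest concentration fully inhibiting growth, judged visually.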

Streptococcus sp. [2] = assay: Antimicrobial activity against Streptococcus sp. 07941-1 after 20 hrs; assay type: functional; outline: as §1
Streptococcus sp. [3] = assay: Antimicrobial activity against Streptococcus sp. 07706-1 after 20 hrs; assay type: functional; outline: as §1
Streptococcus sp. [4] = assay: Antimicrobial activity against Streptococcus sp. 07686-2 after 20 hrs; assay type: functional; outline: as §1
Staphylococcus aureus [5] = assay: Antimicrobial activity against Staphylococcus aureus ATCC 29213 after 20 hrs; assay type: functional; conditions: ATCC 29213, 20 h; outline: as §1
Staphylococcus aureus [6] = assay: Antimicrobial activity against Staphylococcus aureus CCM 885 after 20 hrs; assay type: functional; conditions: CCM 885, 20 h; outline: as §1
Streptococcus pyogenes [7] = assay: Antimicrobial activity against Streptococcus pyogenes AP1 after 20 hrs; assay type: functional; conditions: AP1, 20 h; outline: as §1
Staphylococcus aureus [8] = assay: Antibacterial activity against exponentially growing Staphylococcus aureus ATCC 29213 at 0.002 ug/ml after 3 hrs by viable count susceptibility assay; assay type: functional, organism-based
Outline: (§2)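 Cells grown overnight in Todd-Hewitt broth at 37°C with 5% CO2, subcultured to OD620 0.4, washed twice and diluted 1,000-fold in 10 mM Tris-HCl pH 7.5, 5 mM glucose, 10% Todd-Hewitt. Stopped with ice-cold buffer; duplicate plating on Todd-Hewitt agar for viable counts.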

Streptococcus pyogenes [9] = assay: Antibacterial activity against exponentially growing Streptococcus pyogenes AP1 at 0.2 ug/ml after 3 hrs by viable count susceptibility assay; assay type: functional, organism-based; outline: as §2
Escherichia coli [10] = assay: Antibacterial activity against […] kinase-deficient Escherichia coli KY895 expressing Staphylococcus aureus recombinant thymidine kinase; assay type: functional
Escherichia coli [11] = assay: Antibacterial activity against […] kinase-deficient Escherichia coli KY895 expressing Streptococcus pyogenes recombinant thymidine kinase; assay type: functional
Escherichia coli [12] = assay: Antibacterial activity against […] kinase-deficient Escherichia coli KY895 expressing Staphylococcus aureus recombinant deoxyadenosine kinase; assay type: functional
Escherichia coli [13] = assay: Antibacterial activity against […] kinase-deficient Escherichia coli KY895 expressing Staphylococcus aureus recombinant deoxyguanosine kinase; assay type: functional, organism-based
Escherichia coli [14] = assay: Antibacterial activity against […] kinase-deficient Escherichia coli KY895 expressing Streptococcus pyogenes recombinant deoxyadenosine kinase; assay type: functional
Streptococcus pyogenes [15] = assay: Antibacterial activity against 2.5 x 10^6 CFU Streptococcus pyogenes AP1-infected BALB/c mouse assessed as protection against bacterial dissemination in spleen at 100 ug, ip administered 6 hrs after bacterial infection and measured after 24 hrs postinfection; assay type: functional, organism-based
Streptococcus pyogenes [16] = assay: Antibacterial activity against 1 x 10^7 CFU Streptococcus pyogenes AP1-infected BALB/c mouse assessed as survival at 100 ug, ip after 5 days; assay type: functional
Outline: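 Adult female BALB/c mice (~20 g), six per group, given ip 1 x 10^7 CFU of mid-exponential S. pyogenes AP1 (OD620 0.5, washed, in PBS). 6 h later, ip 100 µg drug or 100 µl PBS. Survival followed at regular intervals. Survivors sacrificed at 5 days. Inoculum checked by blood-agar colony counts.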

[17] = substrate: Nc1nc(O)c2ncn([C@H]3C[C@H](O)[C@@H](CO)O3)c2n1; assay: Activity of Staphylococcus aureus CCM 885 recombinant deoxyguanosine kinase
Outline: (§3)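 Recombinant S. aureus kinase cut from a GST fusion (pGEX-2T, E. coli BL21) by thrombin. Initial velocities taken from four time samples in a DE-81 filter-paper assay with tritiated substrates at varied concentrations. Fits by nonlinear regression to Michaelis-Menten, or to the substrate-inhibition equation where needed.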

[18] = substrate: Nc1nc(O)c2ncn([C@H]3C[C@H](O)[C@@H](CO)O3)c2n1; assay: Ratio of kcat to Km for Staphylococcus aureus CCM 885 recombinant deoxyguanosine kinase; outline: as §3
[19] = substrate: Cc1cn([C@H]2C[C@H](N=[N+]=[N-])[C@@H](CO)O2)c(=O)[nH]c1=O; assay: (§4) Activity of Staphylococcus aureus CCM 885 recombinant thymidine kinase
Outline: (§5)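 GST-fused SaTK expressed in E. coli BL21 (100 µM IPTG, 6 h at 25°C), purified on glutathione-Sepharose and cleaved from GST with thrombin. Initial velocities from four time samples, DE-81 filter-paper assay with tritium-labeled deoxyribonucleoside substrates at various concentrations. Michaelis-Menten nonlinear regression.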

[20] = substrate: Cc1cn([C@H]2C[C@H](O)[C@@H](CO)O2)c(=O)[nH]c1=O; assay: as §4; outline: as §5
[21] = substrate: Cc1cn([C@H]2C[C@H](N=[N+]=[N-])[C@@H](CO)O2)c(=O)[nH]c1=O; assay: (§6) Ratio of kcat to Km for Staphylococcus aureus CCM 885 recombinant thymidine kinase; outline: as §5
[22] = substrate: Cc1cn([C@H]2C[C@H](O)[C@@H](CO)O2)c(=O)[nH]c1=O; assay: as §6; outline: as §5
[23] = substrate: Nc1ccn([C@@H]2O[C@H](CO)[C@@H](O)C2(F)F)c(=O)n1; assay: (§7) Activity of Staphylococcus aureus CCM 885 recombinant deoxyadenosine kinase; outline: as §3
[24] = substrate: Nc1ccn([C@H]2C[C@H](O)[C@@H](CO)O2)c(=O)n1; assay: as §7; outline: as §3
[25] = substrate: Nc1ncnc2c1ncn2[C@H]1C[C@H](O)[C@@H](CO)O1; assay: as §7; outline: as §3
[26] = substrate: Nc1ccn([C@@H]2O[C@H](CO)[C@@H](O)C2(F)F)c(=O)n1; assay: (§8) Ratio of kcat to Km for Staphylococcus aureus CCM 885 recombinant deoxyadenosine kinase; outline: as §3
[27] = substrate: Nc1ccn([C@H]2C[C@H](O)[C@@H](CO)O2)c(=O)n1; assay: as §8; outline: as §3
[28] = substrate: Nc1ncnc2c1ncn2[C@H]1C[C@H](O)[C@@H](CO)O1; assay: as §8; outline: as §3

Molecule | MIC (Escherichia coli [1]) | MIC (Streptococcus sp. [2]) | MIC (Streptococcus sp. [3]) | MIC (Streptococcus sp. [4]) | MIC (Staphylococcus aureus [5]) | MIC (Staphylococcus aureus [6]) | other results
Nc1nc(Cl)nc2c1ncn2[C@H]1C[C@H](O)[C@@H](CO)O1 [CLADRIBINE] | > 100 µM | 100 µM (≈ 28.6 µg/mL) | 100 µM (≈ 28.6 µg/mL) | 100 µM (≈ 28.6 µg/mL) | > 100 µM | > 100 µM | –
Nc1ccn([C@@H]2O[C@H](CO)[C@@H](O)[C@@H]2O)c(=O)n1 [CYTARABINE] | > 1000 µM | > 1000 µM | > 1000 µM | > 1000 µM | > 1000 µM | > 1000 µM | –
CCc1cn([C@H]2C[C@H](O)[C@@H](CO)O2)c(=O)[nH]c1=O [EDOXUDINE] | > 316 µM | > 316 µM | > 316 µM | > 316 µM | > 316 µM | > 316 µM | –
O=c1[nH]c(=O)n([C@H]2C[C@H](O)[C@@H](CO)O2)cc1F [FLOXURIDINE] | 1 µM (≈ 0.246 µg/mL) | 0.1 µM (≈ 0.0246 µg/mL) | 0.316 µM (≈ 0.0778 µg/mL) | 10 µM (≈ 2.46 µg/mL) | 0.01 µM (≈ 0.00246 µg/mL) | 0.00316 µM (≈ 0.000778 µg/mL) | –
Nc1nc(F)nc2c1ncn2[C@@H]1O[C@H](CO)[C@@H](O)[C@@H]1O [FLUDARABINE] | > 100 µM | > 100 µM | > 100 µM | > 100 µM | > 100 µM | > 100 µM | –
Nc1ccn([C@@H]2O[C@H](CO)[C@@H](O)C2(F)F)c(=O)n1 [GEMCITABINE] | > 1000 µM | 0.01 µM (≈ 0.00263 µg/mL) | 0.0316 µM (≈ 0.00832 µg/mL) | 0.1 µM (≈ 0.0263 µg/mL) | 0.1 µM (≈ 0.0263 µg/mL) | 0.1 µM (≈ 0.0263 µg/mL) | MIC (Streptococcus pyogenes [7]): 0.1 µM (≈ 0.0263 µg/mL); Activity (Staphylococcus aureus [8]): Active; Activity (Streptococcus pyogenes [9]): Active; Activity (Escherichia coli [10]): inactive; Activity (Escherichia coli [11]): inactive; MIC (Escherichia coli [12]): 0.001 µM; Activity (Escherichia coli [13]): inactive; MIC (Escherichia coli [14]): 0.0316 µM; Activity (Streptococcus pyogenes [15]): Active; Activity (Streptococcus pyogenes [16]): 83%
Cc1cn([C@H]2C[C@H](N=[N+]=[N-])[C@@H](CO)O2)c(=O)[nH]c1=O [ZIDOVUDINE] | 10 µM (≈ 2.67 µg/mL) | 316 µM (≈ 84.4 µg/mL) | > 316 µM | > 316 µM | > 316 µM | > 316 µM | MIC (Escherichia coli [10]): 0.0316 µM; MIC (Escherichia coli [11]): 0.01 µM; Activity (Escherichia coli [12]): inactive; Activity (Escherichia coli [13]): inactive; Activity (Escherichia coli [14]): inactive
B1 | – | – | – | – | – | – | Km [17]: 1.1 µM; Vmax [17]: 1.4 U/mg; kcat [17]: 0.57 s⁻¹; kcat/Km [18]: 5.17 ×10⁵ /M/s
B2 | – | – | – | – | – | – | Km [19]: 11.6 µM; Vmax [19]: 4 U/mg; kcat [19]: 1.48 s⁻¹; Km [20]: 2.8 µM; Vmax [20]: 1.2 U/mg; kcat [20]: 0.44 s⁻¹; kcat/Km [21]: 1.29 ×10⁵ /M/s; kcat/Km [22]: 1.6 ×10⁵ /M/s
B3 | – | – | – | – | – | – | Km [23]: 192 µM; Vmax [23]: 0.43 U/mg; kcat [23]: 0.19 s⁻¹; Km [24]: 34.4 µM; Vmax [24]: 1.3 U/mg; kcat [24]: 0.56 s⁻¹; Km [25]: 29.2 µM; Vmax [25]: 4.1 U/mg; kcat [25]: 1.82 s⁻¹; kcat/Km [26]: 9.81 ×10² /M/s; kcat/Km [27]: 1.62 ×10⁴ /M/s; kcat/Km [28]: 6.22 ×10⁴ /M/s
